The Cmax is the maximum level reached in the sampled fluid or tissue. The IC50 is the point on the concentration scale where inhibition reaches its midpoint. A word on the bioavailability: it is the share of a dose that reaches the circulation, judged against a reference dose that is usually intravenous.

Calls of active or inactive are those of the source. The rule behind the calls is not given here.

In data set [1] the target is Signal transducer and activator of transcription 3 (Homo sapiens) (UniProt P40763). Briefly: Inhibition of STAT3 phosphorylation in human Karpas299 cells. As to conditions: KARPAS-299. Format: cell-based. The method, boiled down: (§1)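 Ba/F3 NPM-ALK, Karpas-299 or SU-DHL-1 cells treated for 4 h with DMSO or increasing concentrations. STAT3 and STAT5 phosphorylation read by Western blot of lysates.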

For data set [2], the system named is BaF3. Briefly: Induction of apoptosis in mouse parental Ba/F3 cells at 50 nM after 48 hrs by annexin V assay. Format: functional, cell-based. A digest of the protocol:
(§2)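 Parental Ba/F3 (with IL-3), Ba/F3 NPM-ALK or SU-DHL-1 cells treated with 50 nM or DMSO for 48 h. Annexin V/7-AAD staining read by flow cytometry; percent Annexin V-positive cells counted.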

The target in data set [3] is Nucleophosmin (Mus musculus) (UniProt Q61937). In words: Inhibition of NPM-ALK autophosphorylation in mouse Ba/F3 NPM-ALK cells after 4 hrs. Format: cell-based. The method, boiled down: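 Ba/F3 NPM-ALK cells exposed to a range of concentrations for 4 h. NPM-ALK autophosphorylation read by Western blot. IC50 from quantified band intensities.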
Data set [4] deals with Signal transducer and activator of transcription 3 (Homo sapiens) (UniProt P40763). In words: Inhibition of STAT3 in human Karpas299 cells at 50 nM. It is filed as cell-based. The note with it: KARPAS-299, TDE = time-dependent effect. The method, boiled down:
(§3)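 Ba/F3 NPM-ALK or Karpas-299 cells held at 50 nM for times from 15 min onward. Phospho-NPM-ALK and phospho-STAT3 read by Western blot.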

Data set [5] has as its target T1, Signal transducer and activator of transcription 5A (Mus musculus) (UniProt P42230).
T1 sequence (whole entry): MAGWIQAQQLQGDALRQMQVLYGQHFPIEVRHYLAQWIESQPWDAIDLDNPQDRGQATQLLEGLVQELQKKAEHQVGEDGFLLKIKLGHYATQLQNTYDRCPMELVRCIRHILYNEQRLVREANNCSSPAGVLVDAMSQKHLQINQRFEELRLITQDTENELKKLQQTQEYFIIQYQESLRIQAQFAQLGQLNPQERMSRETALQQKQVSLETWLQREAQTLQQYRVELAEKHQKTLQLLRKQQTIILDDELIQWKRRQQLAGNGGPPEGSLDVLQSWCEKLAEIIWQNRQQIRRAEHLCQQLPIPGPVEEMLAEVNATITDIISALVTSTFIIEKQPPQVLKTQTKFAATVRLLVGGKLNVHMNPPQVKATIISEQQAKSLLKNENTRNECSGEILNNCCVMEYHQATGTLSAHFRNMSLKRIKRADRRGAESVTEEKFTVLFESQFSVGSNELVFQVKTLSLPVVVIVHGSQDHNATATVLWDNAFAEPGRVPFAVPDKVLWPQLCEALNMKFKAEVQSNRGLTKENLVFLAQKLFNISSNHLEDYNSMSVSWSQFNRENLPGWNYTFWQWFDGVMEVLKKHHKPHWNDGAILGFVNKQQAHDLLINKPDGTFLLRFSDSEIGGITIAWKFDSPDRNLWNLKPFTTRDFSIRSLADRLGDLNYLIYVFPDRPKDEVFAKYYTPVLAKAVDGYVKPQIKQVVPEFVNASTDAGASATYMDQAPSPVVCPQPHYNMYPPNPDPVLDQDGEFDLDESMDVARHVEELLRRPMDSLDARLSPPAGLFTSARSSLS
In words: Inhibition of STAT5 phosphorylation in mouse Ba/F3 NPM-ALK cells. Format: cell-based. The method, boiled down: as §1

A short description of data set [6]: Cmax in human Karpas299 cells xenografted SCID beige mouse at 20 mg/kg, po. It is filed as ADME, organism-based, KARPAS-299. On the set-up: dose 20 mg/kg, route oral. As to conditions: in vivo. The method, boiled down:
(§4)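 Mice given a single oral dose of 20 mg/kg as a solution in 10% 1-methyl-2-pyrrolidinone/90% PEG 300. Plasma levels measured to give Cmax, bioavailability and elimination half-life.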
(In general: Xenograft models place foreign cells or tissue in a host animal.)

In data set [7] the test system is KARPAS-299. Briefly: Inhibition of PI3K/Akt signaling in human Karpas299 cells assessed as Akt phosphorylation. It is filed as cell-based. The method, boiled down:
(§5)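 Karpas-299 cells treated for 4 h with increasing concentrations or DMSO. Phospho-ERK and phospho-Akt read by Western blot.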

Data set [8] addresses Signal transducer and activator of transcription 3 (Mus musculus) (UniProt P42227). In words: Inhibition of STAT3 in mouse Ba/F3 NPM-ALK cells at 50 nM. Format: cell-based. As to conditions: TDE = time-dependent effect. The method, boiled down: as §3
Data set [9] is described as follows: Antilymphomal activity against mouse Ba/F3 NPM-ALK cells xenografted in SCID beige mouse assessed as reduction in bioluminescence signal at 10 mg/kg, po once daily after 2 weeks relative to control. It is filed as functional. On the set-up: scale not given: the % may be the effect or the level left. The method, boiled down: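 Female Fox Chase SCID_Beige mice injected in the tail vein with 1 × 10⁶ luciferase-expressing Ba/F3 BCR-ABL or Ba/F3 NPM-ALK cells. From 72 h, 10 mg/kg given orally once daily in 10% 1-methyl-2-pyrrolidinone/90% PEG 300, or vehicle. Bioluminescence imaged after 2 weeks; spleens weighed.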

The target of data set [10] is Nucleophosmin (Mus musculus) (UniProt Q61937). Briefly: Inhibition of NPM-ALK in mouse Ba/F3 NPM-ALK cells at 50 nM. It is filed as cell-based. The note with it: TDE = time-dependent effect.
The test system of data set [11] is KARPAS-299. In words: Antiproliferative activity against human Karpas299 cells assessed as luciferase expression after 72 hrs. It is filed as functional, cell-based. As to conditions: KARPAS-299, 72 h. The method, boiled down: (§6)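 Luciferase-expressing Karpas-299 or SU-DHL-1 cells, 25,000 per well, exposed to serial dilutions or DMSO for 72 h. Bright-Glo luminescence normalized to DMSO wells as percent survival. IC50 from curve fit.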

Data set [12] in a line: Bioavailability in human Karpas299 cells xenografted SCID beige mouse at 20 mg/kg. It is filed as ADME, organism-based, KARPAS-299. The note with it: in vivo. The method, boiled down:
as §4

Data set [13] has as its system KARPAS-299. In words: Inhibition of RAS/RAF/MAPK signaling in human Karpas299 cells assessed as ERK phosphorylation. It is filed as cell-based. The method, boiled down:
as §5

Data set [14] concerns SU-DHL-1. Briefly: Antiproliferative activity against human SUDHL1 cells assessed as luciferase expression after 72 hrs. It is filed as functional, cell-based. As to conditions: SU-DHL-1, 72 h. The method, boiled down: as §6
Data set [15] has as its system KARPAS-299. Briefly: Antilymphomal activity against human Karpas299 cells xenografted in SCID beige mouse assessed as reduction in NPM-ALK phosphorylation after 3.5 weeks of […] at 10 mg/kg for 3 days. It is filed as functional, organism-based. On the set-up: dose 10 mg/kg. A digest of the protocol:
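Female Fox Chase SCID_Beige mice given 1 × 10⁶ Karpas-299 cells by tail vein. Treatment began at 3.5 weeks, once palpable lymphomas had formed. Drug at 10 mg/kg or vehicle for 3 days, 3 mice per arm. Killed 4 h after the third dose. Excised lymph nodes immunoblotted for NPM-ALK and Stat3 phosphorylation.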

The test system of data set [16] is Mus musculus. In words: Toxicity in human Karpas299 cells xenografted in SCID beige mouse at 10 mg/kg, po. Format: organism-based, KARPAS-299. On the set-up: dose 10 mg/kg, route oral. The note with it: in vivo. The method, boiled down: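 Female Fox Chase SCID_Beige mice bearing i.v. Karpas-299 cells received 10 mg/kg orally once daily from 72 h after injection. Watched for signs of compound- or disease-related toxicity.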

The subject of data set [17] is SU-DHL-1. In words: Induction of apoptosis in human SUDHL1 cells at 50 nM after 48 hrs by annexin V assay. It is filed as functional. The method, boiled down: as §2

Chain of Signal transducer and activator of transcription 3 (Homo sapiens) (P40763 whole entry): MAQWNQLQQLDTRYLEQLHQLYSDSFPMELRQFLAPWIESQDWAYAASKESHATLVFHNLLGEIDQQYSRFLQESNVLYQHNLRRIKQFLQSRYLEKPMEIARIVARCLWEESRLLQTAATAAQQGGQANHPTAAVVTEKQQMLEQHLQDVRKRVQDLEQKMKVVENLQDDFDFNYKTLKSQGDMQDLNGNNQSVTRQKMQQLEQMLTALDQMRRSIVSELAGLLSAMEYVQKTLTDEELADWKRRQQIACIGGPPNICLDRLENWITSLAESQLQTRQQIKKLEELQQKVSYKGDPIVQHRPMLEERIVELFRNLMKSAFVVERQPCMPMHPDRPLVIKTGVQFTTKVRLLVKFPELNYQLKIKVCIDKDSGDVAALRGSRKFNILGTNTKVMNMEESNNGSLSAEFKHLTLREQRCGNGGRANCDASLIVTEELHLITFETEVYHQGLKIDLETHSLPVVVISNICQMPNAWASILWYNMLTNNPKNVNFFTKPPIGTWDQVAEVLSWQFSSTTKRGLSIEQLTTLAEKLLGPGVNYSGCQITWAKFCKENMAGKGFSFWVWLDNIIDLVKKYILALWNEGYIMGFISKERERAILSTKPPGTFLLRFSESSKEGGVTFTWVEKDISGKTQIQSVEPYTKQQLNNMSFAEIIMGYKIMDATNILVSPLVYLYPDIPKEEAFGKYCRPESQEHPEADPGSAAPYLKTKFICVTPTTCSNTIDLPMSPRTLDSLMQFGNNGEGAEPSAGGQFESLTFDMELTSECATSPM
Chain of Nucleophosmin (Mus musculus) (Q61937 whole entry): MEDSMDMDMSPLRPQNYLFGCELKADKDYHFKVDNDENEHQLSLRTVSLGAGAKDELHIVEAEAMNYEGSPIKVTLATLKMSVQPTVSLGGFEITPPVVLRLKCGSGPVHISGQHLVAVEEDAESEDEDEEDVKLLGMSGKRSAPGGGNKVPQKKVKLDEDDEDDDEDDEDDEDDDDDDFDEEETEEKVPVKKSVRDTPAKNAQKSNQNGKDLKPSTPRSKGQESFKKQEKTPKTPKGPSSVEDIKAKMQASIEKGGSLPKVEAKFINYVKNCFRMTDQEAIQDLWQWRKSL
Chain of Signal transducer and activator of transcription 3 (Mus musculus) (P42227 whole entry): as the sequence (P40763 whole entry) above, with E760D counted along it

As to `COc1cc(N2CCC(N3CCN(C)CC3)CC2)ccc1Nc1ncc(Cl)c(Nc2ccccc2S(=O)(=O)C(C)C)n1` [TAE-684], the Activity result in data set [1] was “Dose-dependent effect”; in [3], “Dose-dependent effect”; in data set [4], “tde”; in data set [5], “Dose-dependent effect”; in data set [7], “Dose-dependent effect”; in data set [8], “tde”. For the same molecule, the Activity in [9] is over 99%; in data set [10], “tde”; in data set [13], “Dose-dependent effect”; in [16], “Non-toxic”; in [17], 70%. Also, the result in data set [2] was inactive. The Cmax in [6] was determined as 800 nM. Also, the IC50 in data set [11] turned out to be 3 nM; in data set [14], 2 nM. In addition, the bioavailability in data set [12] was 60%. Besides, in [15], the result was Active.

Values taken from ChEMBL document CHEMBL1156430, “Identification of NVP-TAE684, a potent, selective, and efficacious inhibitor of NPM-ALK” (Proc Natl Acad Sci U S A, 2007).
